MrgX1 antagonist = antagonists of human MrgX1 receptor, primary screen, HEK293 cells, Fluo-4 calcium flux; Mas-related G-protein coupled receptor member X1 (Homo sapiens), Q96LB2; BAM8-22 antagonism; active compounds read low; B-score at 10 µM; 310,000 tested, 1.3% active; AID 588676, 2011;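 active = calcium-response B-score plate-corrected more than 3 library SD below zero, starting fluorescence within 5 deviations, no agonist response on first addition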;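 note: peak minus trough fluorescence over baseline after final BAM8-22 challenge near maximal dose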
Target sequence (Q96LB2 whole entry, looked up): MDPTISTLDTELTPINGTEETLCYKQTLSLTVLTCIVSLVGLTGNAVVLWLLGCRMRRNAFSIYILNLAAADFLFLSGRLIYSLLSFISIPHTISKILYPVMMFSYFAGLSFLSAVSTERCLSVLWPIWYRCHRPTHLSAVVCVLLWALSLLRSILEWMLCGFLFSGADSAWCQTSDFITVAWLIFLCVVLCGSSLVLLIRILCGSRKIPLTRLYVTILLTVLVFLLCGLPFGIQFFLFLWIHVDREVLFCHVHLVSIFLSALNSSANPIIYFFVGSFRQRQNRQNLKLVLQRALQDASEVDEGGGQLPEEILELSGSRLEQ
MrgX1 agonist = agonists of human MrgX1 receptor, primary screen, HEK293 cells, Fluo-4 calcium flux. Mas-related G-protein coupled receptor member X1 (Homo sapiens), Q96LB2. Fluo-4 calcium fluorescence, agonist mode; active compounds read high. B-score at 10 µM. 310,000 tested, 0.44% active. AID 588627, 2011;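 active = calcium response B-score plate-corrected fluorescence ratio at least 3 library SD, with starting fluorescence B-score inside 5 SD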
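System: HEK293 cells stably expressing human MrgX1 receptor; Dosing: test compound in the initial addition of three; Schedule: overnight plating, then 30 min 37 °C plus 30 min room-temperature dye loading; Detection: kinetic calcium dye fluorescence, Fluo-4 NW; Controls: per-plate positive and negative controls for Z′ factor.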
MrgX1 PAM = positive allosteric modulators of MrgX1, primary screen, HEK293 cells, Fluo-4 calcium flux. Mas-related G-protein coupled receptor member X1 (Homo sapiens), Q96LB2. FDSS; active compounds read high. B-score at 10 µM. 310,000 tested, 0.63% active. AID 588675, 2011;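 active = plate-corrected calcium response at least 3 library SD above typical, normal starting fluorescence, not activating the receptor alone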;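 note: compound read alongside a low EC10 to EC30 dose of BAM8-22 agonist; peak minus trough fluorescence over baseline measured at the second addition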
RGS4 pot = RGS4 potentiators or activators, primary screen, cell-based, HEK293 M3R inducible RGS4, calcium flux; carbachol calcium flux Fluo4; active compounds read low; B-score at 10 µM; 310,000 tested, 0.92% active; AID 463111, 2010;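 active = B-score of the integrated calcium signal more than 4 SD below the library mean, with starting fluorescence not abnormally high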;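 note: negative B-score means reduced calcium response which marks RGS4 activation or potentiation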
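Material: M3R-expressing HEK293 line, RGS4 induced by doxycycline | Schedule: Overnight RGS4 induction, 30 min dye load 37 °C, 20 min compound RT | Measured by: Fluo4 fluorescence kinetic imaging of calcium | Read-out: Integrated calcium ratio converted to B score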
RGS4 inh = RGS4 inhibitors, primary screen, cell-based, HEK293 M3R inducible RGS4, calcium flux. B-score at 10 µM. 310,000 tested, 0.45% active. Fluo-4 calcium flux; active compounds read high; triggered by carbachol at its EC20. Regulator of G-protein signaling 4 (Homo sapiens), P49798;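 active = B-score, a plate-corrected calcium signal, over three deviations above library mean, with baseline fluorescence within five deviations of library mean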;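 note: RGS4 expression induced by doxycycline in cells with stable M3 receptor; B-score is computed from the integrated fluorescence ratio over baseline after carbachol; higher B-score means a larger calcium signal and so more RGS4 inhibition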
Target sequence (P49798 whole entry, looked up): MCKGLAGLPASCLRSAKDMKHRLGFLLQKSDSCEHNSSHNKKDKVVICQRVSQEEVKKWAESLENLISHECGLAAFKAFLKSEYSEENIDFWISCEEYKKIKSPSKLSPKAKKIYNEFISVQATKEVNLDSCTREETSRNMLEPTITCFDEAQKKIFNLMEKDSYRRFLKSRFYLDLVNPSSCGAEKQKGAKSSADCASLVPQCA
MrgX1 ag reconf = MrgX1 receptor agonists, duplicate retest, confirmation, HEK293 cells, Fluo-4 calcium flux. shares compounds with MrgX1 agonist. 600 tested, 78% active. activation, % at 10 µM. Fluo-4 calcium fluorescence, FDSS. AID 602412, 2012;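 active = calcium signal rise, corrected for plate position, at least 3 library SD high, with starting brightness within 5 such deviations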
MrgX1 allo conf = MrgX1 positive allosteric modulators, duplicate retest, confirmation, HEK293 cells, Fluo-4 calcium flux. shares compounds with MrgX1 PAM. Fluo-4 calcium fluorescence, FDSS. 1,200 tested, 13% active. activation (ratio percentage), % at 10 µM. AID 602413, 2012;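 active = ratio at least 3 SD above the weak peptide control, stable starting fluorescence, no direct agonism earlier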;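 note: compound followed by low BAM8-22 agonist challenge near EC20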
MrgX1 ant reconf = MrgX1 receptor antagonists, duplicate retest, confirmation, HEK293 cells, Fluo-4 calcium flux; shares compounds with MrgX1 antagonist; BAM8-22 calcium flux; active compounds read low; remaining BAM8-22 calcium response % of control (active compounds read low), % at 10 µM; 2,300 tested, 19% active;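 active = remaining agonist calcium response no higher than 100% minus 3 SD of agonist-only control wells, with starting fluorescence near control levels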;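 note: agonist BAM8-22 given at a near maximal EC90 to ECmax level; peak minus minimum fluorescence divided by baseline after agonist addition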
HEK293 Ca flux = nonspecific calcium signal in parental HEK293, confirmation, counter-screen for MrgX1 antagonist project, parental HEK293 cells, Fluo-4 calcium flux. shares compounds with MrgX1 antagonist. Fluo-4 calcium fluorescence, FDSS. fluorescence ratio F(max-min)/F0 at 10 µM. 4,000 tested, 2% active;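 active = duplicate-averaged calcium fluorescence ratio at least three times the standard deviation of buffer wells, a nonspecific response in parental cells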
HEK293 Ca counter = calcium response in parental HEK293 cells, primary screen, counter-screen for MrgX1 allosteric activator project, cell-based, Fluo-4 calcium flux, duplicate | AID 624114, 2012 | 4,000 tested, 0.4% active | Fluo-4 fluorescence ratio; active compounds read high | fluorescence ratio F(max-min)/F0 at 10 µM | shares compounds with MrgX1 antagonist;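 active = calcium fluorescence ratio, averaged over duplicates, at least 3 SD of the buffer-well ratio, meaning a nonspecific response in receptor-free cells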;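 note: untransfected parental HEK293 lacking MrgX1 used as counterscreen for MrgX1 allosteric activators; fluorescence change taken during the second addition on a kinetic imager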
HEK293 Ca cntr2 = calcium response in parental HEK293 cells, primary screen, counter-screen for MrgX1 agonist project, cell-based, Fluo-4 calcium flux, duplicate, agonist mode; shares compounds with MrgX1 antagonist; Fluo-4 calcium fluorescence (FDSS); active compounds read high; fluorescence ratio F(max-min)/F0 at 10 µM; 4,000 tested, 8.7% active; AID 624115, 2012;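 active = calcium fluorescence ratio at least three times the spread of buffer wells, meaning a non-specific response in parental cells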
Each line names hits and unclear results; the compound was inactive in the other large screens (follow-up assays come after a bar, where shown). Rows were chosen to be rich in hits. Some 3.5% of all compounds tested hit in one or more screens of this group.

NC1=Nc2ccccc2Oc2ccccc21	MrgX1 agonist 54.9 | MrgX1 ag reconf 226.0% | HEK293 Ca flux inactive | HEK293 Ca counter inactive | HEK293 Ca cntr2 inactive
C[C@H]1CCC[C@@H](O)CCC/C=C/c2cc(O)cc(O)c2C(=O)O1	MrgX1 agonist 31.2 | MrgX1 ag reconf 175.8% | HEK293 Ca flux inactive | HEK293 Ca counter inactive | HEK293 Ca cntr2 inactive
CSc1ccc(C(=O)C2CCCN(Cc3cc4ccccc4[nH]3)C2)cc1 (stereo not drawn)	MrgX1 antagonist -5.15, RGS4 pot -7.12 | MrgX1 ant reconf 79.4% | HEK293 Ca flux inactive | HEK293 Ca counter inactive | HEK293 Ca cntr2 inactive
CCCC1=C(C(=O)OCC)C2(C(=O)Nc3ccccc32)C(C#N)=C(N)O1 (stereo not drawn)	MrgX1 antagonist -4.59 | MrgX1 ant reconf inactive | HEK293 Ca flux inactive | HEK293 Ca counter inactive | HEK293 Ca cntr2 inactive
CCCCCn1c(=O)c(C(=O)NC(C)c2ccccc2)c(O)c2ccccc21 (stereo not drawn)	MrgX1 antagonist -4.75 | MrgX1 ant reconf inactive | HEK293 Ca flux inactive | HEK293 Ca counter inactive | HEK293 Ca cntr2 inactive
C=CCn1c(O)c(/C=N/NC(=O)c2ccncc2)c(=O)[nH]c1=O	none
COc1cccc(C2(C#N)CCN(C)CC2)c1	MrgX1 PAM 6.46 | MrgX1 allo conf inactive | HEK293 Ca flux inactive | HEK293 Ca counter inactive | HEK293 Ca cntr2 inactive
Cc1cc(Oc2ccc(C(F)(F)F)cc2[N+](=O)[O-])c2c3c(c(=O)oc2c1)CCC3	none
Nc1ccc([As](=O)(O)O)cc1	MrgX1 antagonist -6.01 | MrgX1 ant reconf inactive | HEK293 Ca flux inactive | HEK293 Ca counter inactive | HEK293 Ca cntr2 inactive
CCc1nc2ccccc2c(=O)n1-c1ccccc1[N+](=O)[O-]	none
O=C1OC(c2ccc(Cl)cc2)=N/C1=C\N1CC2CC(C1)c1cccc(=O)n1C2 (stereo not drawn)	none
O=C1NC(=O)C(CCc2ccccn2)(Cc2ccc3c(c2)OCO3)C(=O)N1CCc1ccccc1 (stereo not drawn)	MrgX1 antagonist -5.24 | MrgX1 ant reconf inactive | HEK293 Ca flux inactive | HEK293 Ca counter inactive | HEK293 Ca cntr2 inactive
COc1ccc(CCNC2CCCCC2)cc1OC	none
COc1ccc(C(=O)CN2CCOCC2)cc1F	MrgX1 antagonist -5.17 | MrgX1 ant reconf inactive | HEK293 Ca flux inactive | HEK293 Ca counter inactive | HEK293 Ca cntr2 inactive
O=c1cccc2n1CC1CC2CN(c2ncnc3c2cnn3-c2ccc(Cl)cc2)C1 (stereo not drawn)	none
CN(C)CC#CCC(O)(c1ccccc1)C1CCCC1 (stereo not drawn)	none
C=CCN1C(=O)C2(C(C(=O)OCC)=C(N)Oc3ccccc32)c2c1c1ccccc1oc2=O (stereo not drawn)	MrgX1 PAM 23.8 | MrgX1 allo conf 32.9% | HEK293 Ca flux inactive | HEK293 Ca counter inactive | HEK293 Ca cntr2 inactive
COc1ccc(C(=O)Oc2cccc3cccnc23)cc1S(=O)(=O)N1CCOCC1	MrgX1 antagonist -5.97 | MrgX1 ant reconf inactive | HEK293 Ca flux inactive | HEK293 Ca counter inactive | HEK293 Ca cntr2 inactive
O=C1NC(=O)C(=Cc2ccc3ccccc3c2)C(=O)N1	none
Cc1cccc(NP(=O)(Oc2ccccc2)Oc2ccccc2)c1C	none
CN1CCc2nc(SCc3cccc(Br)c3)c(C#N)cc2C1	MrgX1 antagonist -4.73 | MrgX1 ant reconf inactive | HEK293 Ca flux inactive | HEK293 Ca counter inactive | HEK293 Ca cntr2 inactive
CCCCCn1c(=O)c(C(=O)NCc2ccc(Cl)cc2)c(O)c2ccccc21	MrgX1 PAM 8.77 | MrgX1 allo conf inactive | HEK293 Ca flux inactive | HEK293 Ca counter 49.4 | HEK293 Ca cntr2 inactive
COc1ccc(CCNCc2c(OC)ccc3ccccc23)cc1	none
Cc1cc(OC(=O)c2ccco2)c2c3c(c(=O)oc2c1)CCCC3	none
CCOc1cc2c(cc1OCC)-n1cccc1C(c1ccc(OC(F)F)cc1)NC2 (stereo not drawn)	MrgX1 antagonist -9.98 | MrgX1 ant reconf 42.5% | HEK293 Ca flux inactive | HEK293 Ca counter inactive | HEK293 Ca cntr2 inactive
CCOC(=O)C1=C(N)Oc2c(c(=O)oc3ccccc23)C12C(=O)N(C)c1ccccc12 (stereo not drawn)	MrgX1 PAM 8.48 | MrgX1 allo conf 16.4% | HEK293 Ca flux inactive | HEK293 Ca counter inactive | HEK293 Ca cntr2 inactive
N#CC(C#N)=NNc1ccc(-n2ccc(C(F)(F)F)n2)cc1	none
OCC[N+]12CCC(CC1)C(C(O)(c1ccccc1)c1ccccc1)C2 (stereo not drawn)	none
CC(C)CN(CC(C)C)c1ccc(C=C2C(=O)NC(=S)NC2=O)cc1[N+](=O)[O-]	none
CCCCn1c(=O)c(C(=O)NCc2ccccc2)c(O)c2ccccc21	none
Cc1nnc(SCc2nc3ccccc3c(=O)n2-c2ccccc2Cl)n1N	MrgX1 antagonist -8.23 | MrgX1 ant reconf 82.4% | HEK293 Ca flux inactive | HEK293 Ca counter inactive | HEK293 Ca cntr2 inactive
CCOC(=O)C1(CCc2ccccc2)CCN(Cc2csc(C(C)=O)c2)CC1	none
CC(C)CNC(=O)c1c(N)n(Cc2ccc3c(c2)OCO3)c2nc3ccccc3nc12	MrgX1 antagonist -5.96 | MrgX1 ant reconf inactive | HEK293 Ca flux inactive | HEK293 Ca counter inactive | HEK293 Ca cntr2 53.6
O=C(O)C(Cc1cnc[nH]1)NS(=O)(=O)c1ccc(Cl)cc1 (stereo not drawn)	none

Screens as filed in PubChem BioAssay.
